Experimental data taken from ChEMBL document CHEMBL4020747, “Drug-like property-driven optimization of 4-substituted 1,5-diarylanilines as potent HIV-1 non-nucleoside reverse transcriptase inhibitors against rilpivirine-resistant mutant virus” (Bioorg Med Chem Lett, 2017).
In brackets after ≈: the same amount, converted by molar mass.

Test system: Human immunodeficiency virus 1
Experiment: Fold resistance, ratio of EC50 for rilpivirine-resistant HIV1 NL4-3 reverse transcriptase E138K mutant to EC50 for wild type HIV1 NL4-3 reverse transcriptase
Details: not given
Outline: (§1)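 Fold change calculated as EC50 against the resistant NL4-3 variant (E138K or E138K+M184I) divided by EC50 against wild-type NL4-3, both measured in parallel in TZM-bl cells by luciferase reporter expression.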
`COCCOC(=O)c1cc(N)c(Nc2ccc(C#N)cc2)cc1Oc1c(C)cc(/C=C/C#N)cc1C` showed a Ratio EC50 of 2.9. In the case of `Cc1cc(/C=C/C#N)cc(C)c1Oc1cc(Nc2ccc(C#N)cc2)c(N)cc1C(=O)N1CC1`, the Ratio EC50 is reported as 2.6. `Cc1cc(/C=C/C#N)cc(C)c1Oc1cc(Nc2ccc(C#N)cc2)c(N)cc1C(=O)NCCCl` gave a Ratio EC50 of 2.6. In the case of `Cc1cc(/C=C/C#N)cc(C)c1Oc1cc(Nc2ccc(C#N)cc2)c(N)cc1C(=O)OCCC#N`, the Ratio EC50 is reported as 2.4. For `Cc1cc(/C=C/C#N)cc(C)c1Oc1cc(Nc2ccc(C#N)cc2)c(N)cc1C(=O)NCCCO`, the Ratio EC50 was 0.9.

Test system: not listed separately
Experiment: Aqueous solubility of the compound in 0.01 M HCl at pH 2 after 4 hrs by HPLC-UV analysis
Format: physicochemical
Details: not given
Outline: (§2)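 Aqueous solubility measured by HPLC at pH 2.0 and at pH 7.4.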
`COCCOC(=O)c1cc(N)c(Nc2ccc(C#N)cc2)cc1Oc1c(C)cc(/C=C/C#N)cc1C` showed a solubility at 4 h of 1.64 µg/mL (≈ 3.4 µM). `Cc1cc(/C=C/C#N)cc(C)c1Oc1cc(Nc2ccc(C#N)cc2)c(N)cc1C(=O)N1CC1` showed a solubility at 4 h of 94.2 µg/mL (≈ 210 µM). Compound `Cc1cc(/C=C/C#N)cc(C)c1Oc1cc(Nc2ccc(C#N)cc2)c(N)cc1C(=O)NCCCl` has a solubility at 4 h of 9.53 µg/mL (≈ 19.6 µM). `Cc1cc(/C=C/C#N)cc(C)c1Oc1cc(Nc2ccc(C#N)cc2)c(N)cc1C(=O)OCCC#N` gave a solubility at 4 h of 0.94 µg/mL (≈ 1.97 µM). `Cc1cc(/C=C/C#N)cc(C)c1Oc1cc(Nc2ccc(C#N)cc2)c(N)cc1C(=O)NCCCO` gave a solubility at 4 h of 19.9 µg/mL (≈ 41.3 µM).

Test system: Liver
Experiment: Half life in human liver S9 fractions at 1 uM measured pretreated up to 45 mins followed by NADPH addition by LC/MS/MS analysis
Format: ADME, tissue-based
Details: s9, 1 µM
Outline: (§3)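 Remaining parent was quantified by LC/MS/MS at several time points to give t1/2 (min). Data from at least two experiments in parallel.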
Compound `COCCOC(=O)c1cc(N)c(Nc2ccc(C#N)cc2)cc1Oc1c(C)cc(/C=C/C#N)cc1C` has a t1/2 of 0.158 h. For `Cc1cc(/C=C/C#N)cc(C)c1Oc1cc(Nc2ccc(C#N)cc2)c(N)cc1C(=O)N1CC1`, the t1/2 was 1.83 h. For `Cc1cc(/C=C/C#N)cc(C)c1Oc1cc(Nc2ccc(C#N)cc2)c(N)cc1C(=O)NCCCl`, the t1/2 was 1.23 h. `Cc1cc(/C=C/C#N)cc(C)c1Oc1cc(Nc2ccc(C#N)cc2)c(N)cc1C(=O)OCCC#N` showed a t1/2 of 0.2 h.

Test system: Human immunodeficiency virus
Experiment: Fold resistance, ratio of EC50 for rilpivirine-resistant HIV1 NL4-3 reverse transcriptase E138K/M184I double mutant to EC50 for wild type HIV1 NL4-3 reverse transcriptase
Details: not given
Outline: as §1
Work on `COCCOC(=O)c1cc(N)c(Nc2ccc(C#N)cc2)cc1Oc1c(C)cc(/C=C/C#N)cc1C` yielded a Ratio EC50 of 6.3. `Cc1cc(/C=C/C#N)cc(C)c1Oc1cc(Nc2ccc(C#N)cc2)c(N)cc1C(=O)N1CC1` gave a Ratio EC50 of 5. `Cc1cc(/C=C/C#N)cc(C)c1Oc1cc(Nc2ccc(C#N)cc2)c(N)cc1C(=O)NCCCl` showed a Ratio EC50 of 5.2. Compound `Cc1cc(/C=C/C#N)cc(C)c1Oc1cc(Nc2ccc(C#N)cc2)c(N)cc1C(=O)OCCC#N` has a Ratio EC50 of 4.1.

Test system: not listed separately
Experiment: Aqueous solubility of the compound in phosphate buffer at pH 7.4 after 4 hrs by HPLC-UV analysis
Format: physicochemical
Details: not given
Outline: as §2
With `COCCOC(=O)c1cc(N)c(Nc2ccc(C#N)cc2)cc1Oc1c(C)cc(/C=C/C#N)cc1C` the solubility at 4 h was 0.77 µg/mL (≈ 1.6 µM). Work on `Cc1cc(/C=C/C#N)cc(C)c1Oc1cc(Nc2ccc(C#N)cc2)c(N)cc1C(=O)N1CC1` yielded a solubility at 4 h of 1.2 µg/mL (≈ 2.67 µM). For `Cc1cc(/C=C/C#N)cc(C)c1Oc1cc(Nc2ccc(C#N)cc2)c(N)cc1C(=O)NCCCl`, the solubility at 4 h was 1.59 µg/mL (≈ 3.27 µM). Compound `Cc1cc(/C=C/C#N)cc(C)c1Oc1cc(Nc2ccc(C#N)cc2)c(N)cc1C(=O)OCCC#N` has a solubility at 4 h of 0.36 µg/mL (≈ 0.754 µM). With `Cc1cc(/C=C/C#N)cc(C)c1Oc1cc(Nc2ccc(C#N)cc2)c(N)cc1C(=O)NCCCO` the solubility at 4 h was 1.01 µg/mL (≈ 2.1 µM).

Test system: TZM
Experiment: Cytotoxicity against human TZM-bl cells infected with HIV1 NL4-3
Format: cell-based
Details: tzm
With `COCCOC(=O)c1cc(N)c(Nc2ccc(C#N)cc2)cc1Oc1c(C)cc(/C=C/C#N)cc1C` the CC50 was > 207 nM. In the case of `Cc1cc(/C=C/C#N)cc(C)c1Oc1cc(Nc2ccc(C#N)cc2)c(N)cc1C(=O)N1CC1`, the CC50 is reported as > 223 nM. With `Cc1cc(/C=C/C#N)cc(C)c1Oc1cc(Nc2ccc(C#N)cc2)c(N)cc1C(=O)NCCCl` the CC50 was > 206 nM. In the case of `Cc1cc(/C=C/C#N)cc(C)c1Oc1cc(Nc2ccc(C#N)cc2)c(N)cc1C(=O)OCCC#N`, the CC50 is reported as > 210 nM. In the case of `Cc1cc(/C=C/C#N)cc(C)c1Oc1cc(Nc2ccc(C#N)cc2)c(N)cc1C(=O)NCCCO`, the CC50 is reported as > 208 nM.

Test system: Liver
Experiment: Half life in human liver microsomes at 1 uM pretreated up to 45 mins followed by NADPH addition by LC/MS/MS analysis
Format: ADME, microsome
Details: microsomes, 1 µM
Outline: as §3
With `COCCOC(=O)c1cc(N)c(Nc2ccc(C#N)cc2)cc1Oc1c(C)cc(/C=C/C#N)cc1C` the t1/2 was 0.317 h. `Cc1cc(/C=C/C#N)cc(C)c1Oc1cc(Nc2ccc(C#N)cc2)c(N)cc1C(=O)N1CC1` gave a t1/2 of 2.63 h. In the case of `Cc1cc(/C=C/C#N)cc(C)c1Oc1cc(Nc2ccc(C#N)cc2)c(N)cc1C(=O)NCCCl`, the t1/2 is reported as 1.02 h. With `Cc1cc(/C=C/C#N)cc(C)c1Oc1cc(Nc2ccc(C#N)cc2)c(N)cc1C(=O)OCCC#N` the t1/2 was 0.283 h.

Test system: not listed separately
Experiment: Octanol-water partition coefficient, log P of the compound at pH 7.4 after 24 hrs by HPLC method
Format: physicochemical
Details: pH 7.4, 24 h
For `COCCOC(=O)c1cc(N)c(Nc2ccc(C#N)cc2)cc1Oc1c(C)cc(/C=C/C#N)cc1C`, the logP was > 5. In the case of `Cc1cc(/C=C/C#N)cc(C)c1Oc1cc(Nc2ccc(C#N)cc2)c(N)cc1C(=O)N1CC1`, the logP is reported as 2.21. With `Cc1cc(/C=C/C#N)cc(C)c1Oc1cc(Nc2ccc(C#N)cc2)c(N)cc1C(=O)NCCCl` the logP was > 5. For `Cc1cc(/C=C/C#N)cc(C)c1Oc1cc(Nc2ccc(C#N)cc2)c(N)cc1C(=O)OCCC#N`, the logP was > 5. With `Cc1cc(/C=C/C#N)cc(C)c1Oc1cc(Nc2ccc(C#N)cc2)c(N)cc1C(=O)NCCCO` the logP was 3.22.

Test system: Plasma
Experiment: Half life in human plasma at 10 ug/ml by LC/MS/MS analysis
Format: ADME, cell-free
Details: not given
Work on `COCCOC(=O)c1cc(N)c(Nc2ccc(C#N)cc2)cc1Oc1c(C)cc(/C=C/C#N)cc1C` yielded a t1/2 of 62 h. Work on `Cc1cc(/C=C/C#N)cc(C)c1Oc1cc(Nc2ccc(C#N)cc2)c(N)cc1C(=O)N1CC1` yielded a t1/2 of 12 h. `Cc1cc(/C=C/C#N)cc(C)c1Oc1cc(Nc2ccc(C#N)cc2)c(N)cc1C(=O)NCCCl` showed a t1/2 of 8 h. With `Cc1cc(/C=C/C#N)cc(C)c1Oc1cc(Nc2ccc(C#N)cc2)c(N)cc1C(=O)OCCC#N` the t1/2 was 32 h.

Test system: not listed separately
Experiment: Inhibition of wild type HIV1 NL4-3 reverse transcriptase infected in human TZM-b1 cells after 2 days by bright Glo-luciferase reporter gene assay
Format: cell-based
Details: Human immunodeficiency virus 1, NL4-3, TZM-b1, 48 h
Outline: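 Anti-HIV activity against HIV-1 NL4-3 replication in TZM-bl cells, read out by luciferase gene expression. EC50 values from at least three experiments (n = 3). Top test concentration 100 ng/mL for the newly made series.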
With `COCCOC(=O)c1cc(N)c(Nc2ccc(C#N)cc2)cc1Oc1c(C)cc(/C=C/C#N)cc1C` the EC50 was 1.52 nM. Compound `Cc1cc(/C=C/C#N)cc(C)c1Oc1cc(Nc2ccc(C#N)cc2)c(N)cc1C(=O)N1CC1` has an EC50 of 3.33 nM. `Cc1cc(/C=C/C#N)cc(C)c1Oc1cc(Nc2ccc(C#N)cc2)c(N)cc1C(=O)NCCCl` gave an EC50 of 3.29 nM. Work on `Cc1cc(/C=C/C#N)cc(C)c1Oc1cc(Nc2ccc(C#N)cc2)c(N)cc1C(=O)OCCC#N` yielded an EC50 of 1.11 nM. Work on `Cc1cc(/C=C/C#N)cc(C)c1Oc1cc(Nc2ccc(C#N)cc2)c(N)cc1C(=O)NCCCO` yielded an EC50 of 24.9 nM.

Test system: not listed separately
Experiment: Inhibition of rilpivirine-resistant HIV1 NL4-3 reverse transcriptase E138K/M184I double mutant infected in human TZM-b1 cells after 2 days by bright Glo-luciferase reporter gene assay
Format: cell-based
Details: Human immunodeficiency virus 1, NL4-3, TZM-b1, 48 h
Outline: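 TZM-bl cells infected with NL4-3 variant carrying E138K or E138K+M184I RT mutations; EC50 from luciferase reporter gene expression. Test compounds up to 100 ng/mL highest concentration; at least three experiments (n = 3). Run in parallel with wild-type NL4-3 and reference drug.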
`COCCOC(=O)c1cc(N)c(Nc2ccc(C#N)cc2)cc1Oc1c(C)cc(/C=C/C#N)cc1C` gave an EC50 of 9.54 nM. Work on `Cc1cc(/C=C/C#N)cc(C)c1Oc1cc(Nc2ccc(C#N)cc2)c(N)cc1C(=O)N1CC1` yielded an EC50 of 16.7 nM. Compound `Cc1cc(/C=C/C#N)cc(C)c1Oc1cc(Nc2ccc(C#N)cc2)c(N)cc1C(=O)NCCCl` has an EC50 of 17.3 nM. With `Cc1cc(/C=C/C#N)cc(C)c1Oc1cc(Nc2ccc(C#N)cc2)c(N)cc1C(=O)OCCC#N` the EC50 was 4.61 nM.
